Key:
[1] = molecular target: Matrix metalloproteinase-9 (Homo sapiens, UniProt P14780); experiment: Inhibitory activity against Matrix metalloprotease-9 (concentration required for 50% inhibition of enzyme activity)
How it was run: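 Substrate added from a 1 mM DMSO stock, reaction 60 min, stopped with 3% acetic acid. Fluorescence read at ex 320/em 405 nm. Mean of two assays; IC50 taken as 50% inhibition.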

[2] = molecular target: 72 kDa type IV collagenase (Homo sapiens, UniProt P08253)
72 kDa type IV collagenase, sequence (P08253 whole entry): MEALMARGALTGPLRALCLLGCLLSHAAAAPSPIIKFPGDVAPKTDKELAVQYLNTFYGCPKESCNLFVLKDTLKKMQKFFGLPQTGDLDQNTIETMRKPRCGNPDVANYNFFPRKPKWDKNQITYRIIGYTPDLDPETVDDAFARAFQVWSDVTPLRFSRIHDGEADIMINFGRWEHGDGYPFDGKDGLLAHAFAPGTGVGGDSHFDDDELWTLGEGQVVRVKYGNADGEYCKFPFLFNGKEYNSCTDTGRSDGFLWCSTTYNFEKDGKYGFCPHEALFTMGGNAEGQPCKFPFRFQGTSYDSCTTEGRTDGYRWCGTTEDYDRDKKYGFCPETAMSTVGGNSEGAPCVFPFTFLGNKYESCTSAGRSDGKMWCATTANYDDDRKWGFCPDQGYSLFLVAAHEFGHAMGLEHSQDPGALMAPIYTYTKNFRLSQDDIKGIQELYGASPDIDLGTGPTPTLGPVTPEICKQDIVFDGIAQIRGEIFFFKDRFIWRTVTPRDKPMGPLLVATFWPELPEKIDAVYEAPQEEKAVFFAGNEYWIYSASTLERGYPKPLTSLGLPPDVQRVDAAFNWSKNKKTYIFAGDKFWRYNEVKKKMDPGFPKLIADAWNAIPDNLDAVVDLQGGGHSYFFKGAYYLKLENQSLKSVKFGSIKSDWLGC

Matrix metalloproteinase-9, sequence (P14780 whole entry): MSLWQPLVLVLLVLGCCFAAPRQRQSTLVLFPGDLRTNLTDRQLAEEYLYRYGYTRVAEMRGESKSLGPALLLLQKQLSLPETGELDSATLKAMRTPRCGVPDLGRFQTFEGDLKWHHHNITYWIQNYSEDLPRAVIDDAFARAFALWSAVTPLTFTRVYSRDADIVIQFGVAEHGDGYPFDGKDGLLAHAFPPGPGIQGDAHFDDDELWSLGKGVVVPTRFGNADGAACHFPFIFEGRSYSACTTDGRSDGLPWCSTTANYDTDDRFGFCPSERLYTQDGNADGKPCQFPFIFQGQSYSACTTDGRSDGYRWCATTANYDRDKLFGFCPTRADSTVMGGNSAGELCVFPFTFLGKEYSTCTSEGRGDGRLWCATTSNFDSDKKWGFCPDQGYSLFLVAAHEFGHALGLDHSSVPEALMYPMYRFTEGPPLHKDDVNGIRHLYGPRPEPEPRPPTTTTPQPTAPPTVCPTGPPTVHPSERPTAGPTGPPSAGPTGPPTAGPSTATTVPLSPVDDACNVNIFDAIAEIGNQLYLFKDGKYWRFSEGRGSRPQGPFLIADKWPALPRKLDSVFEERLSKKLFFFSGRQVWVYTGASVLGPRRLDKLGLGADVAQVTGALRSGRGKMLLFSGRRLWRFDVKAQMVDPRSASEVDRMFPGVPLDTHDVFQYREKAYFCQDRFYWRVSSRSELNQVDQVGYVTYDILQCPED

Compound	IC50 [1]	IC50 [2]
Cc1ccccc1C#Cc1ccc(S(=O)(=O)N[C@H](Cc2c[nH]c3ccccc23)C(=O)O)s1	1.7 µM	0.081 µM
CC(C)[C@@H](NS(=O)(=O)c1ccc(C#Cc2ccc(Oc3ccccc3)cc2)s1)C(=O)O	0.26 µM	0.018 µM
O=C(O)[C@@H](Cc1ccccc1)NS(=O)(=O)c1ccc(-c2ccc(-c3ccccc3)cc2)cc1	0.012 µM	0.0044 µM
O=C(O)[C@@H](Cc1c[nH]c2ccccc12)NS(=O)(=O)c1cccc2ccccc12	> 20 µM	> 20 µM
O=C(O)[C@@H](Cc1ccccc1)NS(=O)(=O)c1ccc(-c2ccccc2)cc1	2.7 µM	
Cc1ccc(C#Cc2ccc(S(=O)(=O)N[C@@H](C(=O)O)C(C)C)s2)cc1	0.024 µM	0.0059 µM
O=C(N[C@H](Cc1ccccc1)C(=O)O)c1ccc(-c2ccccc2)cc1	> 20 µM	
CCCCc1ccc(C#Cc2ccc(S(=O)(=O)N[C@H](Cc3c[nH]c4ccccc34)C(=O)O)s2)cc1	2.7 µM	
CCCCc1ccc(C#Cc2ccc(S(=O)(=O)N[C@@H](C(=O)O)C(C)C)s2)cc1	0.21 µM	0.0054 µM
COc1ccc(C#Cc2ccc(S(=O)(=O)N[C@H](Cc3c[nH]c4ccccc34)C(=O)O)cc2)cc1	0.0082 µM	0.00065 µM
CCCCOc1ccc(C#Cc2ccc(S(=O)(=O)N[C@@H](C(=O)O)C(C)C)s2)cc1	0.21 µM	0.0047 µM
O=C(O)[C@@H](Cc1c[nH]c2ccccc12)NS(=O)(=O)c1ccc(C#Cc2ccc(Oc3ccccc3)cc2)s1	2.3 µM	
CC(C)[C@H](C(=O)O)N(C)S(=O)(=O)c1ccc(-c2nnn(-c3ccccc3)n2)cc1	0.87 µM	
CC(C)[C@@H](NS(=O)(=O)c1ccc(-c2nnn(-c3ccccc3)n2)cc1)C(=O)O	0.072 µM	
Cc1ccc(C#Cc2ccc(S(=O)(=O)N[C@H](Cc3c[nH]c4ccccc34)C(=O)O)s2)cc1 [S-3304]	0.0096 µM	
O=C(O)[C@@H](Cc1ccccc1)NS(=O)(=O)c1ccc(C#Cc2ccccc2)cc1	0.34 µM	0.02 µM
COc1ccc(C#Cc2ccc(S(=O)(=O)N[C@H](Cc3c[nH]c4ccccc34)C(=O)O)cc2[N+](=O)[O-])cc1	1.9 µM	0.033 µM
CCc1ccc(C#Cc2ccc(S(=O)(=O)N[C@H](Cc3c[nH]c4ccccc34)C(=O)O)s2)cc1	0.0073 µM	
CCc1ccc(C#Cc2ccc(S(=O)(=O)N[C@@H](C(=O)O)C(C)C)s2)cc1	0.0044 µM	0.0048 µM
CCCCOc1ccc(C#Cc2ccc(S(=O)(=O)N[C@H](Cc3c[nH]c4ccccc34)C(=O)O)s2)cc1	2 µM	
O=C(O)[C@@H](Cc1ccccc1)NS(=O)(=O)c1ccc(Br)cc1	> 20 µM	7.1 µM
O=C(O)[C@@H](Cc1c[nH]c2ccccc12)NS(=O)(=O)c1ccc2ccccc2c1	> 20 µM	0.5 µM

— ChEMBL document CHEMBL1132207, “Homology modeling of gelatinase catalytic domains and docking simulations of novel sulfonamide inhibitors” (J Med Chem, 1999)
